Assay [1] relates to Mus musculus. The experiment in a line: Induction of hypothermia in C57B1/6J mouse at 16 mg/kg, ip. Format: functional, organism-based. The arrangement: dose 16 mg/kg. Put shortly: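 Male C57Bl/6J mice, 6-8 weeks, 20-26 g, given 16 mg kg^-1 i.p. in 4:1 v/v PEG300:Tween80 at 4 μl g^-1; vehicle controls received PEG300:Tween80 alone. Cannabinoid effects were scored in the tetrad test.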

The subject of assay [2] is Mus musculus. The assay is described as follows: Inhibition of GPID in C57B1/6J mouse brain membrane at 16 mg/kg, ip after 4 hrs by competitive activity-based protein profiling-MudPIT method. Format: functional, organism-based. The arrangement: dose 16 mg/kg. An outline of the steps:
(§1)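 After i.p. dosing in 4:1 PEG300:Tween80, male C57Bl/6J mice were killed at 4 h. Brain membrane proteomes from treated and vehicle mice were labelled with FP-biotin. Labelled proteins were enriched on avidin, digested on-bead with trypsin and analysed by multidimensional LC-MS. Proteins were identified by SEQUEST, and dosed samples were compared with vehicle.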

Assay [3] relates to Mus musculus. The experiment in a line: Inhibition of MAGL in C57B1/6J mouse brain membrane assessed as inhibition of 2-AG hydrolysis activity at 16 mg/kg, ip upto 24 hrs by competitive activity-based protein profiling method relative to control. Format: functional. Conditions: route intraperitoneal. An outline of the steps: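 Male C57Bl/6J mice dosed i.p. in 4:1 v/v PEG300:Tween80, with vehicle controls; killed at set times (0.5-24 h, or 4 h). Brain membrane 2-AG hydrolysis measured by LC-MS substrate assay, and brain 2-AG measured by lipid LC-MS, relative to vehicle.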

In assay [4] the test system is Mus musculus. The experiment in a line: Change in free fatty acid level in C57B1/6J mouse brain at 16 mg/kg, ip by LC-MS. Format: functional, organism-based. The arrangement: dose 16 mg/kg. An outline of the steps: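 Mice received 16 mg kg^-1 i.p. in 4:1 PEG300:Tween80 and were killed at 0.5, 1, 2, 4, 8 and 24 h. Brain lipids, including N-acylethanolamines, MAGs, free fatty acids and arachidonic acid, were measured by LC-MS.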

Assay [5] deals with Mus musculus. The assay is described as follows: Inhibition of FAM108A1 in C57B1/6J mouse brain membrane at 16 mg/kg, ip after 4 hrs by competitive activity-based protein profiling-MudPIT method. Format: functional, organism-based. The arrangement: dose 16 mg/kg. Put shortly: as §1
Assay [6] has as its system Mus musculus. The experiment in a line: Inhibition of FAS in C57B1/6J mouse brain membrane at 16 mg/kg, ip after 4 hrs by competitive activity-based protein profiling-MudPIT method. Format: functional, organism-based. More on the design: dose 16 mg/kg. An outline of the steps:
as §1

Assay [7] concerns Mus musculus. The experiment in a line: Antinociceptive activity against formalin-induced pain in C57B1/6J mouse assessed as paw lifting or licking during early phase (0 to 10 mins) at 40 m/kg, po administered 2 hrs before formalin challenge pretreated with rimonabant. Format: functional, organism-based.
Assay [8] deals with Mus musculus. The experiment in a line: Decrease in arachidonic acid levels in intraperitoneally dosed C57B1/6J mouse brain after 4 hrs by LC-MS. Format: functional, organism-based. Put shortly:
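Male C57Bl/6J mice given 4, 8, 16 or 40 mg kg^-1 i.p. in 4:1 PEG300:Tween80 at 4 μl g^-1, or vehicle, and killed after 4 h. Whole-brain lipids were quantified by LC-MS.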

In assay [9] the test system is Mus musculus. The experiment in a line: Inhibition of 2210412D01 gene in C57B1/6J mouse brain membrane at 16 mg/kg, ip after 4 hrs by competitive activity-based protein profiling-MudPIT method. Format: functional, organism-based. More on the design: dose 16 mg/kg. Put shortly: (§2)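 Mice were dosed 16 mg kg^-1 i.p. or vehicle and killed at 4 h. Brain membrane proteomes were labelled with FP-biotin, avidin-enriched, trypsin-digested on bead, analysed by multidimensional LC-MS and identified by SEQUEST.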

In assay [10] the test system is Mus musculus. The experiment in a line: Inhibition of FAAH in C57B1/6J mouse brain membrane assessed as elevated level of anandamide at 10 mg/kg, ip by competitive activity-based protein profiling method. Format: functional, organism-based. More on the design: dose 10 mg/kg.
In assay [11] the test system is Mus musculus. The experiment in a line: Inhibition of DPP9 in C57B1/6J mouse brain membrane at 16 mg/kg, ip after 4 hrs by competitive activity-based protein profiling-MudPIT method. More on the design: dose 16 mg/kg. Format: functional, organism-based. An outline of the steps: as §2
Assay [12] relates to Mus musculus. The assay is described as follows: Inhibition of CTHA in C57B1/6J mouse brain membrane at 16 mg/kg, ip after 4 hrs by competitive activity-based protein profiling-MudPIT method. More on the design: dose 16 mg/kg. Format: functional, organism-based. An outline of the steps: as §2
Assay [13] deals with Mus musculus. The assay is described as follows: Antinociceptive activity against formalin-induced pain in C57B1/6J mouse assessed as paw lifting or licking during late phase (20-40 mins) at 40 m/kg, po administered 2 hrs before formalin challenge pretreated with rimonabant. Format: functional, organism-based.
The target of assay [14] is T1, Cytosolic phospholipase A2 (Homo sapiens) (UniProt P47712).
T1 sequence (whole entry): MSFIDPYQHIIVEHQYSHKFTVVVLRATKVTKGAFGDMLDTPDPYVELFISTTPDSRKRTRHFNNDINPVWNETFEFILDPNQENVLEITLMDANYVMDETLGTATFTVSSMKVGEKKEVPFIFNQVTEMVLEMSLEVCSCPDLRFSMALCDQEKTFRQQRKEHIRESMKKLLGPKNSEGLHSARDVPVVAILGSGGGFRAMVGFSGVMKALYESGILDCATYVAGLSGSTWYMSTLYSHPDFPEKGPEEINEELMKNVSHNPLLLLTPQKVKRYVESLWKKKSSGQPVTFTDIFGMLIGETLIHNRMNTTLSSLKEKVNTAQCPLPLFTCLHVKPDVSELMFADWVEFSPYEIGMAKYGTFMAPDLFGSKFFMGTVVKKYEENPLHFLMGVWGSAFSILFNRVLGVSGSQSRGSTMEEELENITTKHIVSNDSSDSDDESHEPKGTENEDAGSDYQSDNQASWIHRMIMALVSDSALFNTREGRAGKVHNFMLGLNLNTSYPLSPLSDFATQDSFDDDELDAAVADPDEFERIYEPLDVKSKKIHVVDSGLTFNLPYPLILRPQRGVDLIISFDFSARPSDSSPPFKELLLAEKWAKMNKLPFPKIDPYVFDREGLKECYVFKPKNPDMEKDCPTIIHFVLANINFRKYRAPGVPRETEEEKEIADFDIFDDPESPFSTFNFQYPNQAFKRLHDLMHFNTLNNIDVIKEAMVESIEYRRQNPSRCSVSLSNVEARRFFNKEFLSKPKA
The assay is described as follows: Inhibition of recombinant cPLA2 4a expressed in HEK293 cells assessed as hydrolysis of PAPC to arachidonic acid at 20 uM TLC assay. Format: cell-based.

Assay [15] concerns Mus musculus. The experiment in a line: Inhibition of MAGL in orally dosed C57B1/6J mouse brain membrane after 4 hrs. Format: functional, organism-based. Put shortly: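 Oral dosing used male C57Bl/6J mice (6-8 weeks) given inhibitor in PEG300 vehicle at 4 ul g^-1, handled as for i.p. dosing. Brains were taken 4 h later for analysis of brain membrane hydrolase activity.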

Assay [16] relates to Mus musculus. The experiment in a line: Inhibition of NTE in C57B1/6J mouse brain membrane at 16 mg/kg, ip after 4 hrs by competitive activity-based protein profiling-MudPIT method. More on the design: dose 16 mg/kg. Format: functional, organism-based. An outline of the steps: as §1
Assay [17] relates to Mus musculus. The assay is described as follows: Inhibition of PPME1 in C57B1/6J mouse brain membrane at 16 mg/kg, ip after 4 hrs by competitive activity-based protein profiling-MudPIT method. Format: functional, organism-based. The arrangement: dose 16 mg/kg. An outline of the steps:
as §1

The structures appear in SMILES notation. The source made the active and inactive calls. The rule behind the calls is not given here.

The term inhibition in vivo denotes the percentage by which the read-out fell short of the control. As to `O=C(Oc1ccc([N+](=O)[O-])cc1)N1CCC(C(O)(c2ccc3c(c2)OCO3)c2ccc3c(c2)OCO3)CC1`, the outcome in assay [1] and in assay [8] was Active. Also, the inhibition result in assay [2], in [5], in [6], in [9], in assay [11] and in assay [12] was “inactive” throughout. Besides, the inhibition entry in assay [14], in assay [16] and in [17] was “inactive” each time. Moreover, in assay [3], the inhibition in vivo at 16 mg/kg was more than 80%. Besides, the result in [4], in assay [7] and in [13] was inactive. The inhibition entry in [10] and in assay [15] was “Active” throughout.

Values taken from ChEMBL document CHEMBL1221219, “Selective blockade of 2-arachidonoylglycerol hydrolysis produces cannabinoid behavioral effects” (Nat Chem Biol, 2009).
